According to ChEMBL document CHEMBL1177847, “Combating oxidative stress in epilepsy: design, synthesis, quantum chemical studies and anticonvulsant evaluation of 1-(substituted benzylidene/ethylidene)-4-(naphthalen-1-yl)semicarbazides” (Eur J Med Chem, 2010):
Calls of active or inactive are those of the source. The calls are words filed in the database; no cut-off is given here.

Tests used:
[1] = tested on: Mus musculus; assay: Neurotoxicity in ip dosed Swiss albino mouse assessed as minimum dose required to cause impair in motor coordination after 4 hrs by rotarod test; format: toxicity, organism-based; settings: in vivo
Procedure, shortened: (§1)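 Rotarod motor-impairment test in male Swiss albino mice dosed i.p. at 30, 100 or 300 mg/kg in 5% gum acacia/water. Mice that fell off the rotating rod within 30 s during pretraining were excluded. The dose at which animals fell off was recorded at 0.5 and 4 h.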

[2] = tested on: Mus musculus; assay: Neurotoxicity in ip dosed Swiss albino mouse assessed as minimum dose required to cause impair in motor coordination after 0.5 hrs by rotarod test; format: toxicity, organism-based; settings: in vivo; procedure, shortened: as §1
[3] = tested on: Mus musculus; assay: Anticonvulsant activity against subcutaneous pentylenetetrazole-induced seizures in ip dosed Swiss albino mouse assessed as minimum effective dose after 0.5 hrs; format: functional; settings: read-out: MED
Procedure, shortened: (§2)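 Male Swiss albino mice (18–25 g) were dosed i.p. with the compound in 5% gum acacia/water at 30, 100 or 300 mg/kg. Thirty minutes later they received PTZ 85 mg/kg (CD97) and were watched for seizures over 4 h. Readings at 0.5 and 4 h gave the lowest dose active in half or more of the animals. Myoclonic jerks were noted separately.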

[4] = tested on: Mus musculus; assay: Anticonvulsant activity against maximal electroshock-induced seizures in Swiss albino mouse at 300 mg/kg, ip after 0.5 hrs; format: functional, organism-based; parameters: dose 300 mg/kg
Procedure, shortened: (§3)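 Male Swiss albino mice (18–25 g) received the compound suspended in 5% gum acacia/water, i.p. at 30, 100 and 300 mg/kg (one to four animals per dose). Maximal electroshock was applied at 0.5 and 4 h. Protection meant abolition of the hind limb tonic extensor component. The lowest dose protecting half or more of the mice was recorded.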

[5] = tested on: Mus musculus; assay: Toxicity in subcutaneous pentylenetetrazole-induced Swiss albino mouse assessed as death at 30 to 300 mg/kg, ip after 4 hrs; format: organism-based; parameters: dose 30-300 mg/kg
Procedure, shortened: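 Male Swiss albino mice (18–25 g) given compound suspended in 5% gum acacia/water, i.p. at 30, 100 or 300 mg/kg, one to four animals per dose. PTZ at 85 mg/kg was injected 30 min after compound. Animals were examined 0.5 and 4 h after administration, and death following tonic extension was noted. The maximum dose was 300 mg/kg.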

[6] = tested on: Mus musculus; assay: Anticonvulsant activity against maximal electroshock-induced seizures in Swiss albino mouse at 300 mg/kg, ip after 4 hrs; format: functional, organism-based; parameters: dose 300 mg/kg; procedure, shortened: as §3
[7] = tested on: Mus musculus; assay: Anticonvulsant activity against maximal electroshock-induced seizures in ip dosed Swiss albino mouse assessed as minimum effective dose after 0.5 hrs; format: functional; settings: read-out: MED; procedure, shortened: as §3
[8] = tested on: Mus musculus; assay: Anticonvulsant activity against subcutaneous pentylenetetrazole-induced seizures in ip dosed Swiss albino mouse assessed as minimum effective dose after 4 hrs; format: functional; settings: read-out: MED; procedure, shortened: as §2
[9] = tested on: Mus musculus; assay: Anticonvulsant activity against maximal electroshock-induced seizures in ip dosed Swiss albino mouse assessed as minimum effective dose after 4 hrs; format: functional; settings: read-out: MED; procedure, shortened: as §3
[10] = tested on: Mus musculus; assay: Neurotoxicity in ip dosed Swiss albino mouse assessed as impair in motor coordination at 300 mg/kg, ip after 0.5 hrs by rotarod test; format: toxicity, organism-based; parameters: dose 300 mg/kg, route intraperitoneal; settings: in vivo; procedure, shortened: as §1
[11] = tested on: Mus musculus; assay: Anticonvulsant activity against subcutaneous pentylenetetrazole-induced seizures in Swiss albino mouse at 300 mg/kg, ip after 4 hrs; format: functional, organism-based; parameters: dose 300 mg/kg; procedure, shortened: as §2
[12] = tested on: Mus musculus; assay: Neurotoxicity in ip dosed Swiss albino mouse assessed as impair in motor coordination at 300 mg/kg, ip after 4 hrs by rotarod test; format: toxicity, organism-based; parameters: dose 300 mg/kg, route intraperitoneal; settings: in vivo; procedure, shortened: as §1
[13] = tested on: Mus musculus; assay: Anticonvulsant activity against subcutaneous pentylenetetrazole-induced seizures in Swiss albino mouse at 300 mg/kg, ip after 0.5 hrs; format: functional, organism-based; parameters: dose 300 mg/kg; procedure, shortened: as §2
[14] = tested on: Mus musculus; assay: Restoration of GSH peroxidase activity in subcutaneous pentylenetetrazole treated Swiss albino mouse brain assessed per mg of protein at 100 mg/kg, ip after 4 hrs; format: functional; settings: route intraperitoneal
Procedure, shortened: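 Brain homogenate came from PTZ-treated mice 4 h after 100 mg/kg i.p. dosing, using the 10500 × g supernatant. Samples were equilibrated 5 min at 25 °C, started with H2O2, and A340 was followed for 5 min. n = 6.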

[15] = tested on: Mus musculus; assay: Restoration of SOD activity in subcutaneous pentylenetetrazole treated Swiss albino mouse brain assessed per mg of protein at 100 mg/kg, ip after 4 hrs; format: functional; settings: route intraperitoneal
Procedure, shortened: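 The ethanol phase of an ethanol/chloroform (5:3) extract of brain supernatant was used, from PTZ-treated mice 4 h after 100 mg/kg i.p. Superoxide was generated by xanthine–xanthine oxidase at pH 10.2 with NBT, 20 min at 25 °C. The reaction was stopped with CuCl2 and read at 560 nm. One unit gives 50% inhibition of NBT reduction; results are expressed as U/mg protein. n = 6.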

[16] = tested on: Mus musculus; assay: Restoration of GSH level in subcutaneous pentylenetetrazole treated Swiss albino mouse brain assessed per gram of tissue at 100 mg/kg, ip after 4 hrs; format: functional; settings: route intraperitoneal
Procedure, shortened: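 Brains were taken from PTZ-treated mice 4 h after 100 mg/kg i.p. dosing. Tissue was deproteinized with an equal volume of 10% TCA for 2 h at 4 °C and centrifuged at 2000 g for 15 min. The supernatant was mixed with 0.4 M Tris (pH 8.9) containing 0.02 M EDTA, and 0.01 M DTNB was added before spectrophotometric reading. n = 6.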

[17] = tested on: Mus musculus; assay: Reduction of lipid peroxidation in subcutaneous pentylenetetrazole treated Swiss albino mouse brain assessed reduction of malondialdehyde level per mg of protein at 100 mg/kg, ip after 4 hrs by TBARS assay; format: functional; settings: route intraperitoneal
Procedure, shortened: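 PTZ-treated mice were dosed at 100 mg/kg i.p. and decapitated 4 h after the last injection. Brains were homogenized in four volumes of ice-cold 50 mM Tris-HCl, pH 7.4, and spun at 3000 × g for 15 min. TBARS in the supernatant was read at 532 nm in the upper organic layer and expressed as nmol MDA/mg protein. n = 6, mean ± S.E.M.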

Row | Compound | Activity [1] [mg/kg] | Activity [2] [mg/kg] | minimal effective dose [3] [mg/kg] | Activity [4] | Activity [5] | Activity [6] | minimal effective dose [7] [mg/kg] | minimal effective dose [8] [mg/kg] | minimal effective dose [9] [mg/kg] | Activity [10] | Activity [11] | Activity [12] | Activity [13] | Activity [14] [U] | Activity [15] [U] | Activity [16] [µg] | Activity [17] [nmol]
1 | O=C(N/N=C/c1ccccc1O)Nc1cccc2ccccc12 | 300 | 300 | 300 | inactive | Toxic | inactive | – | – | – | – | – | – | – | – | – | – | –
2 | NC(=O)N1c2ccccc2C=Cc2ccccc21 [CARBAMAZEPINE] | 300 | 100 | 100 | – | – | – | 30 | 300 | 100 | – | – | – | – | – | – | – | –
3 | O=C(N/N=C/c1ccccc1Cl)Nc1cccc2ccccc12 | 300 | – | 300 | inactive | – | inactive | – | – | – | Non-toxic | inactive | – | – | – | – | – | –
4 | C/C(=N\NC(=O)Nc1cccc2ccccc12)c1ccccc1 | – | 100 | – | – | – | inactive | 300 | – | – | – | inactive | Non-toxic | inactive | – | – | – | –
5 | O=C(N/N=C/c1ccc(O)cc1)Nc1cccc2ccccc12 | 300 | 100 | – | – | – | inactive | 100 | – | – | – | inactive | – | inactive | – | – | – | –
6 | CCCC(CCC)C(=O)O [VALPROIC ACID] | – | – | 300 | inactive | – | inactive | – | – | – | Non-toxic | inactive | Non-toxic | – | 2.19 | 1.82 | 22.14 | 1.96
7 | O=C1NC(=O)C(c2ccccc2)(c2ccccc2)N1 [PHENYTOIN] | 100 | 100 | – | – | – | – | 30 | – | 30 | – | inactive | – | inactive | – | – | – | –
8 | COc1cccc(/C=N/NC(=O)Nc2cccc3ccccc23)c1 | – | 100 | 100 | inactive | – | – | – | – | 300 | – | inactive | Non-toxic | – | – | – | – | –
9 | C/C(=N\NC(=O)Nc1cccc2ccccc12)c1ccc(Cl)cc1 | – | 300 | 300 | inactive | – | – | – | – | 300 | – | inactive | Non-toxic | – | – | – | – | –
10 | O=C(N/N=C/c1ccccc1[N+](=O)[O-])Nc1cccc2ccccc12 | – | 300 | 300 | inactive | – | – | – | – | 300 | – | inactive | Non-toxic | – | – | – | – | –
11 | O=C(N/N=C/c1ccc(Br)cc1)Nc1cccc2ccccc12 | 300 | 300 | 300 | – | – | – | 300 | – | 300 | – | inactive | – | – | – | – | – | –
12 | O=C(N/N=C/c1ccc(Cl)cc1Cl)Nc1cccc2ccccc12 | 300 | – | 300 | – | – | – | 100 | 300 | 100 | Non-toxic | – | – | – | 1.65 | 1.69 | 21.35 | 2.78
